Results: ChEMBL document CHEMBL1926584, “Pterocarpanquinones, aza-pterocarpanquinone and derivatives: synthesis, antineoplasic activity on human malignant cell lines and antileishmanial activity on Leishmania amazonensis” (Bioorg Med Chem, 2011)

Key:
HL-60 = experiment: Antineoplastic activity against human HL60 cells after 72 hrs by MTT assay; type: functional, cell-based; settings: HL-60, 72 h
In short: (§1)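 Tumour lines kept in RPMI 1640 with 10% FBS, 2 mM glutamine, penicillin/streptomycin, 37 °C, 5% CO2. Seeded at 10^5 cells/mL (adherent) or 3×10^5 cells/mL (leukemia). Compounds 0.1–25 µg/mL in DMSO 1%, 72 h. Vehicle controls got equal DMSO. MTT 0.5 mg/mL for 3 h, formazan dissolved in DMSO, absorbance at 595 nm. Doxorubicin 0.01–5 µg/mL as positive control.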

K562 = experiment: Antineoplastic activity against human K562 cells after 72 hrs by MTT assay; type: functional, cell-based; settings: K562, 72 h; in short: as §1
HCT-8 = experiment: Antineoplastic activity against human HCT8 cells after 72 hrs by MTT assay; type: functional, cell-based; settings: HCT-8, 72 h; in short: as §1
SF-295 = experiment: Antineoplastic activity against human SF295 cells after 72 hrs by MTT assay; type: functional, cell-based; settings: SF-295, 72 h; in short: as §1
MDA-MB-435 [1] = experiment: Antineoplastic activity against human MDA-MB-435 cells after 72 hrs by MTT assay; type: functional, cell-based; settings: MDA-MB-435, 72 h; in short: as §1
PBMC [2] = experiment: Cytotoxicity against PHA activated human PBMC cells after 72 hrs by MTT assay; type: cell-based
In short: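 PBMC isolated from heparinized blood of healthy non-smoking donors (drug-free ≥15 days) by Ficoll-Hypaque density-gradient centrifugation. Plated at 3×10^5 cells/mL in RPMI 1640 with 20% FBS, glutamine and antibiotics, 37 °C, 5% CO2. Phytohemagglutinin (3%) added at start. After 24 h, compounds 0.1–25 µg/mL in DMSO 1% added for 72 h. MTT read-out at 595 nm.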

PBMC [3] = experiment: Selectivity index, ratio of IC50 for PHA activated human PBMC cells to IC50 for human HL60 cells; type: functional
PBMC [4] = experiment: Selectivity index, ratio of IC50 for PHA activated human PBMC cells to IC50 for human HCT8 cells; type: functional
PBMC [5] = experiment: Selectivity index, ratio of IC50 for PHA activated human PBMC cells to IC50 for human SF295 cells; type: functional
PBMC [6] = experiment: Selectivity index, ratio of IC50 for PHA activated human PBMC cells to IC50 for human MDA-MB-435 cells; type: functional
Leishmania amazonensis [7] = experiment: Antileishmanial activity against Leishmania amazonensis promastigotes after 72 hrs by MTT assay; type: functional, organism-based
In short: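 Promastigotes grown at 26 °C in Schneider's medium with 10% FBS. Inoculum 1.0×10^6/ml, compounds 0–20 µM, 72 h at 26 °C. MTT (5 mg/mL solution) added for 2 h, then DMSO, OD at 570 nm. Pentamidine isethionate as reference. Experiments repeated at least three times; IC50 derived by software fitting.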

Leishmania amazonensis [8] = experiment: Antileishmanial activity against Leishmania amazonensis amastigotes infected in BALB/c mouse peritoneal macrophages after 72 hrs by microscopy; type: functional, organism-based
In short: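 Resident BALB/c peritoneal macrophages in RPMI, 2×10^6/mL, 1 h at 37 °C, 5% CO2. Infected with stationary-phase promastigotes at 3:1 parasite/macrophage for 3 h, then washed with PBS. Compounds 0–20 µM in duplicate for 72 h. Hematological stain and light microscopy, amastigotes counted in ≥100 macrophages. Pentamidine reference. Repeated at least three times.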

J774 = experiment: Cytotoxicity against mouse J774 cells after 72 hrs by MTT assay; type: cell-based; settings: J774, 72 h
In short: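 J774 murine macrophages (2×10^6 in 200 µL) incubated with a range of compound concentrations for 72 h at 37 °C/5% CO2. Viability by MTT. Pentamidine isethionate as reference. Experiments repeated at least three times.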

PBMC [9] = experiment: Selectivity index, ratio of IC50 for PHA activated human PBMC cells to IC50 for human K562 cells; type: functional
MDA-MB-435 [10] = experiment: Ratio of doxorubicin IC50 to compound IC50 for human MDA-MB-435 cells; type: functional

Row | IC50 (HL-60) | IC50 (K562) | IC50 (HCT-8) | IC50 (MDA-MB-435 [1]) | IC50 (Leishmania amazonensis [8]) | SMILES | IC50 (SF-295) | IC50 (PBMC [2]) | Ratio IC50 (PBMC [3]) | Ratio IC50 (PBMC [4]) | Ratio IC50 (PBMC [5]) | Ratio IC50 (PBMC [6]) | IC50 (Leishmania amazonensis [7]) | IC50 (J774) | Ratio IC50 (PBMC [9]) | Ratio IC50 (MDA-MB-435 [10])
1 | > 112 µM | > 112 µM | > 112 µM | > 112 µM |  | c1ccc2c(c1)O[C@@H]1c3ccccc3OC[C@H]21 | > 112 µM |  |  |  |  |  |  |  |  | 
2 | > 112 µM | > 112 µM | > 112 µM | > 112 µM |  | c1ccc2c(c1)CC[C@@H]1c3ccccc3O[C@H]21 | > 112 µM |  |  |  |  |  |  |  |  | 
3 | 6.1 µM | 6.4 µM | 9 µM | 5 µM |  | Cc1ccc(S(=O)(=O)N2c3ccccc3[C@H]3COc4ccccc4[C@H]32)cc1 | 31.5 µM |  |  |  |  |  |  |  |  | 
4 | 1 µM | 1.9 µM | 3 µM | 0.5 µM | 2.15 µM | Cc1ccc(S(=O)(=O)N2c3ccccc3[C@H]3CCc4ccccc4[C@H]32)cc1 | > 62.5 µM | 7.2 µM | 7.2 | 2.4 | 0.11 | 14.4 | 4.85 µM | 23 µM |  | 
5 | 0.5 µM |  | 2.8 µM | 1.8 µM |  | O=C1C2=C(OCC=C2)C(=O)c2ccccc21 | 2.3 µM | < 1.4 µM | 2.8 | 0.5 | 0.6 | 0.78 |  |  |  | 
6 | 3.5 µM | 3.3 µM | 10.4 µM | 11.4 µM | > 20 µM | COc1ccc2c(c1)O[C@@H]1C3=C(OC[C@H]21)C(=O)c1ccccc1C3=O (racemic) | 17.7 µM | 7.8 µM | 2.22 | 0.75 | 0.44 | 0.68 | 2.85 µM | 49.5 µM | 9.4 | 
7 | 4.1 µM | 8 µM | > 13 µM | > 13 µM | 0.5 µM | COC(=O)c1ccc2c(c1)[C@H]1COC3=C(C(=O)c4ccccc4C3=O)[C@H]1O2 (racemic) | > 13 µM |  |  |  |  |  | 2.8 µM | 22.5 µM |  | 
8 | 3 µM | 13.5 µM | 6 µM | 10.7 µM | 1.25 µM | COc1cc(C=O)cc2c1O[C@@H]1C3=C(OC[C@H]21)C(=O)c1ccccc1C3=O (racemic) | 7.4 µM | 6 µM | 2 | 1 | 0.8 | 0.56 | 1.27 µM | 18 µM |  | 
9 | 17.4 µM | 13.5 µM | 21.2 µM | 30.8 µM |  | COc1c2c(c(OC)c3ccccc13)[C@H]1Oc3ccccc3[C@H]1CO2 (racemic) | 22.4 µM |  |  |  |  |  |  |  |  | 
10 | 7.4 µM | 5.5 µM | 0.6 µM | 0.4 µM | > 20 µM | Cc1ccc(S(=O)(=O)N2c3ccccc3[C@H]3COC4=C(C(=O)c5ccccc5C4=O)[C@H]32)cc1 (racemic) | 3.9 µM | 23 µM | 3.12 | 38.5 | 5.92 | 57.7 | 15 µM | > 100 µM | 4.33 | 2
11 | > 51 µM | 46.7 µM | > 51 µM | > 51 µM |  | COc1c2c(c(OC)c3ccccc13)[C@@H]1[C@H](CO2)c2ccccc2N1S(=O)(=O)c1ccc(C)cc1 (racemic) | > 51 µM |  |  |  |  |  |  |  |  | 
12 | 6.3 µM |  | 8.3 µM | 17.4 µM | 1.85 µM | O=C1C2=C(C(=O)c3ccccc31)[C@H]1Oc3ccc([N+](=O)[O-])cc3[C@H]1CO2 (racemic) | 8.9 µM | 8.6 µM | 1.36 | 1.06 | 0.96 | 0.49 | 1.07 µM | 12.1 µM |  | 
13 | 1.3 µM |  | 2.6 µM | 2.3 µM | 1.45 µM | O=C1C2=C(C(=O)c3ccccc31)[C@H]1Oc3ccccc3[C@H]1CO2 (racemic) [PTEROCARPANQUINONE] | 3.6 µM | > 20 µM | 15.4 | 7.7 | 5.5 | 8.7 | 1.73 µM | 18.5 µM | 12 | 0.42
14 | 0.04 µM | 1.67 µM |  |  |  | COc1cccc2c1C(=O)c1c(O)c3c(c(O)c1C2=O)C[C@@](O)(C(=O)CO)C[C@@H]3O[C@H]1C[C@H](N)[C@H](O)[C@H](C)O1 [DOXORUBICIN] |  |  |  |  |  |  |  |  |  | 
15 |  |  |  |  | 1.5 µM | N=C(N)c1ccc(OCCCCCOc2ccc(C(=N)N)cc2)cc1 [PENTAMIDINE] |  |  |  |  |  |  | 2.2 µM | 70 µM |  | 
